Read-outs that look alike come from different tables or passages of the source.
How the values were obtained:
[1] = cited from earlier work
[2] = cited from earlier work; remark: listed apart in the source
[3] = weakly basic drug; cited from earlier work
[4] = format: in vivo, human; conditions: for clearance: CL; for half-life: t½
How it was run: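 Open-label, randomized 2-period, 2-sequence crossover in 12 healthy volunteers, fasted ≥10 h. Single 100 mg oral tablet with water to 240 mL, or 50 mg IV (1 mg/mL over 1.25 h). Plasma sampled 0–96 h and assayed by HPLC-MS/MS (LLOQ 3 ng/mL). Noncompartmental analysis used: CL/F = dose/AUC0‐∞. Log dose-normalized AUCs fitted by linear mixed-effect model; ratios exponentiated with 90% CI.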

[5] = parenteral formulation, rabbit; cited from earlier work
[6] = Hepatic extraction estimate, well-stirred model; parameters: species or system human; conditions: hepatic blood flow of 87 L/h
[7] = single 100‐mg dose; cited from earlier work
[8] = in vitro data and data from the ADME study; cited from earlier work
Human mass balance = format: in vivo; conditions: urine, po, 100 mg
[9] = once daily (QD), patients with advanced myeloid malignancies; cited from earlier work
[10] = system: cytochrome P450 (CYP) 3A4/5; conditions: preclinical studies; cited from earlier work
[11] = cited from earlier work; remark: listed apart in the source
human blood = conditions: parenteral formulation, in vitro; cited from earlier work
[12] = Safety and tolerability evaluation in the absolute bioavailability study; format: in vivo, human
How it was run: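 Healthy subjects in a randomized crossover each received a single 100 mg oral tablet and a single 50 mg IV infusion over 1.25 h, fasted. Recorded as AEs: adverse drug reactions, illnesses with onset during study, exacerbation of previous illness, clinically significant physical-examination changes and abnormal objective test findings. Vital signs, ECG and laboratory parameters were monitored.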

[13] = 100 mg oral tablet, single dose, fasted
[14] = human, plasma, iv, 50 mg, arithmetic mean ± SD, 50 mg IV, single dose, fasted
[15] = human, plasma, iv, 50 mg, geometric mean (geometric CV, %), 50 mg IV, single dose, fasted
[16] = human, plasma, po, 100 mg, arithmetic mean ± SD, 100 mg oral tablet, single dose, fasted

Q: Which “Impact of disintegration and dissolution on absorption kinetics” value ([1]; oral solution compared to instant‐release tablet) does the source give for CN1CC[C@@H](NC(=O)Nc2ccc(C#N)cc2)C[C@@H]1c1nc2ccccc2[nH]1 [Glasdegib] here?
A: do not appear to impact the absorption kinetics

Q: What about the “Geometric mean Cmax” value ([1]; single 100‐mg oral dose, 100‐mg maleate immediate release tablet, healthy subjects) of the same molecule?
A: 775.3 ng/mL

Q: And the “Administered parent dose recovered in the feces” value [2]?
A: 19.5%

Q: What about the “Contribution of the glucuronidation pathway via UGT1A9 to elimination” value [2] of the same molecule?
A: only minor

Q: And the “Major route of elimination” value [2]?
A: primarily through CYP3A4 oxidation

Q: What about the “Mean plasma renal clearance” value [2] of the same molecule?
A: 1.97 L/h

Q: What about the “Solubility, pH dependence” value [3] of the same molecule?
A: decreasing solubility as pH increases

Q: What about the “AUC0‐last(dn), dose normalized geometric mean from the statistical model” value ([4]; 50 mg IV) of the same molecule?
A: 96.98 ng·h/mL/mg

Q: What about the “AUC0‐∞(dn), dose normalized geometric mean from the statistical model” value ([4]; 50 mg IV) of the same molecule?
A: 98.90 ng·h/mL/mg

Q: And the “Intersubject variability in CL, %CV of the geometric mean” value ([4]; 50 mg IV)?
A: 38%

Q: And the “t½, arithmetic mean ± SD” value ([4]; 50 mg IV, single dose, fasted)?
A: 13.78 ± 2.97 h

Q: What about the “AUC0‐last(dn), dose normalized geometric mean from the statistical model” value ([4]; 100 mg oral tablet) of the same molecule?
A: 74.88 ng·h/mL/mg

Q: What about the “AUC0‐∞(dn), dose normalized geometric mean from the statistical model” value ([4]; 100 mg oral tablet) of the same molecule?
A: 76.28 ng·h/mL/mg

Q: What about the “Intersubject variability in CL/F, %CV of the geometric mean” value ([4]; 100 mg oral tablet) of the same molecule?
A: 38%

Q: And the “CL/F, arithmetic mean ± SD” value [4, 13]?
A: 13.87 ± 4.51 L/h

Q: And the “CL/F, geometric mean (geometric CV, %)” value [4, 13]?
A: 13.10 (38) L/h

Q: What about the “t½, arithmetic mean ± SD” value [4, 13] of the same molecule?
A: 14.26 ± 2.45 h

Q: What about the “CL/F, arithmetic mean ± SD” value ([4]; 100 mg oral tablet, single dose, fasted, listed as glasdegib) of the same molecule?
A: 13.87 L/h

Q: And the Tmax ([4]; human, plasma, iv, 50 mg)?
A: 1.27 h

Q: What about the AUC ([4]; human, plasma, iv, 50 mg, AUC0‐last, arithmetic mean ± SD, 50 mg IV, single dose, fasted) of the same molecule?
A: 5120 ± 2160 ng·h/mL

Q: And the AUC ([4]; human, plasma, iv, 50 mg, AUC0‐last, geometric mean (geometric CV, %), 50 mg IV, single dose, fasted)?
A: 4780 ng·h/mL

Q: And the AUC ([4]; human, plasma, iv, 50 mg, AUC0‐∞, arithmetic mean ± SD, 50 mg IV, single dose, fasted)?
A: 5220 ± 2210 ng·h/mL

Q: And the AUC ([4]; human, plasma, iv, 50 mg, AUC0‐∞, geometric mean (geometric CV, %), 50 mg IV, single dose, fasted)?
A: 4880 ng·h/mL

Q: What about the clearance [4, 14] of the same molecule?
A: 181 mL/min

Q: What about the clearance [4, 15] of the same molecule?
A: 171 mL/min

Q: What about the Cmax [4, 14] of the same molecule?
A: 687 ± 197 ng/mL

Q: What about the Cmax [4, 15] of the same molecule?
A: 665 ng/mL

Q: And the half-life [4, 14]?
A: 13.8 h

Q: What about the bioavailability ([4]; human, plasma, oral, Absolute oral bioavailability, arithmetic mean ± SD, arithmetic mean ratios, without logarithmic transformation, of AUC0‐∞(dn) oral to IV) of the same molecule?
A: 78.5 ± 12.8%

Q: What about the Tmax ([4]; human, plasma, po, 100 mg) of the same molecule?
A: 1.52 h

Q: And the AUC ([4]; human, plasma, po, 100 mg, AUC0‐last, arithmetic mean ± SD, 100 mg oral tablet, single dose, fasted)?
A: 7990 ± 3310 ng·h/mL

Q: What about the AUC ([4]; human, plasma, po, 100 mg, AUC0‐last, geometric mean (geometric CV, %), 100 mg oral tablet, single dose, fasted) of the same molecule?
A: 7490 ng·h/mL

Q: What about the AUC ([4]; human, plasma, po, 100 mg, AUC0‐∞, arithmetic mean ± SD, 100 mg oral tablet, single dose, fasted) of the same molecule?
A: 8160 ± 3440 ng·h/mL

Q: And the AUC ([4]; human, plasma, po, 100 mg, AUC0‐∞, geometric mean (geometric CV, %), 100 mg oral tablet, single dose, fasted)?
A: 7630 ng·h/mL

Q: What about the Cmax [4, 16] of the same molecule?
A: 684 ± 155 ng/mL

Q: And the Cmax ([4]; human, plasma, po, 100 mg, geometric mean (geometric CV, %), 100 mg oral tablet, single dose, fasted)?
A: 668 ng/mL

Q: And the half-life [4, 16]?
A: 14.3 h

Q: And the “Local vascular tissue irritation” value [5]?
A: did not suggest that glasdegib was the cause of hemolysis in human blood and/or local vascular tissue irritation

Q: And the Hepatic extraction [6]?
A: < 0.3

Q: And the “Effect of proton‐pump inhibitors on glasdegib PK” value [7]?
A: do not have a clinically relevant effect

Q: What about the “Plasma to whole blood partitioning” value [8] of the same molecule?
A: < 1

Q: What about the dose excreted (Human mass balance) of the same molecule?
A: ≥ 49%

Q: What about the “Maximum tolerated dose as a single agent” value [9] of the same molecule?
A: 400 mg

Q: What about the Metabolizing enzyme [10] of the same molecule?
A: primarily metabolized by cytochrome P450 (CYP) 3A4/5

Q: And the Maximum tolerated dose ([11]; QD, patients with advanced solid tumor)?
A: 320 mg

Q: What about the Tolerability ([11]; single dose of 320 mg, patients with advanced tumors) of the same molecule?
A: well tolerated

Q: What about the “Hemolysis in human blood” value (human blood) of the same molecule?
A: did not suggest that glasdegib was the cause of hemolysis in human blood

Q: What about the AEs reported ([12]; following 50 mg IV administration) of the same molecule?
A: No AEs were reported

Q: What about the “Number of AEs reported” value ([12]; following 100 mg oral tablet, 1 mild and 1 moderate, in 2 subjects) of the same molecule?
A: 2

Q: What about the Tolerability ([12]; single 100‐mg oral and 50‐mg IV doses, healthy subjects) of the same molecule?
A: generally safe and well tolerated

Q: And the “Peak ALT elevation, subject with moderate AE” value ([12]; treatment period 1 day 10, after oral 100 mg)?
A: 3 × upper limit of normal

Q: With [^14C]glasdegib as the molecule, how does the “Mean recovery of radioactivity in urine (as parent and metabolites)” value ([2]; single oral dose of 100‐mg/100‐µCi, 6 healthy volunteers) read?
A: 49%

Source: article PMC6850403 (Clinical Pharmacology in Drug Development, 2019)
